Results as given in ChEMBL document CHEMBL3112427, “Insights into the mechanism of streptonigrin-induced protein arginine deiminase inactivation” (Bioorg Med Chem, 2014).
Activity calls are given as the source filed them. The rule behind the calls is not given here.

Experiments:
U2OS [1] = experiment: Cytotoxicity against human U2OS cells assessed as cell viability at 10 uM after 3 days by XTT-PMS assay relative to control; type: functional; settings: for viability at 10 µM: 72 h, read-out: Activity
In short: (§1)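 U2OS or NIH 3T3 cells (2.5 × 10^4 cells/mL) plated in 48-well format (n=4) and dosed with 10 µM compound for 3 days. XTT-PMS activated reagent then added for 4 h of colour development; formazan absorbance read at 475 nm.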

NIH3T3 [2] = experiment: Cytotoxicity against mouse NIH/3T3 cells assessed as cell viability at 10 uM after 3 days by XTT-PMS assay relative to control; type: cell-based; settings: nih3t3, 72 h; in short: as §1
[3] = target: T1, Protein-arginine deiminase type-3 (Homo sapiens, UniProt Q9ULW8); experiment: Inhibition of recombinant wild-type PAD3 (unknown origin) using N-alpha-Benzoyl-L-arginine amide as substrate preincubated for 15 mins followed by substrate addition measured after 15 mins by COLDER assay
T1 sequence (Q9ULW8 whole entry): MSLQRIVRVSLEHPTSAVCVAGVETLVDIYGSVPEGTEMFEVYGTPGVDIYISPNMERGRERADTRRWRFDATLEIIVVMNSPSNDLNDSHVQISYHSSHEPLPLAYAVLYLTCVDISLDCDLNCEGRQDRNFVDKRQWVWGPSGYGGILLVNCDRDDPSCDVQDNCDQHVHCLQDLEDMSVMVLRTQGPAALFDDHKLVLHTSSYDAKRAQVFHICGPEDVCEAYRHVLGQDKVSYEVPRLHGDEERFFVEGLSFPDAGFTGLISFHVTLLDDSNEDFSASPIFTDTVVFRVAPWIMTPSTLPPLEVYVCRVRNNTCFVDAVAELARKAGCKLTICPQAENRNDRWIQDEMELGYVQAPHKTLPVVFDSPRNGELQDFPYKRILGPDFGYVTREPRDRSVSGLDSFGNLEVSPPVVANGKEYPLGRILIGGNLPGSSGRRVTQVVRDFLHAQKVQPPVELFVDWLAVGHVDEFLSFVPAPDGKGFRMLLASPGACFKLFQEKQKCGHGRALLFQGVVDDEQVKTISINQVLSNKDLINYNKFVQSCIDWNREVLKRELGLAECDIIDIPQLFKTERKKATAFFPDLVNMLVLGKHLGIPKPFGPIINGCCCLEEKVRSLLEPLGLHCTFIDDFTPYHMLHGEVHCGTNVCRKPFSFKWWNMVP

[4] = target: T2, Protein-arginine deiminase type-2 (Homo sapiens, UniProt Q9Y2J8); experiment: Inhibition of recombinant wild-type PAD2 (unknown origin) using N-alpha-Benzoyl-L-arginine ethyl ester as substrate preincubated for 15 mins followed by substrate addition measured after 15 mins by COLDER assay
T2 sequence (Q9Y2J8 whole entry): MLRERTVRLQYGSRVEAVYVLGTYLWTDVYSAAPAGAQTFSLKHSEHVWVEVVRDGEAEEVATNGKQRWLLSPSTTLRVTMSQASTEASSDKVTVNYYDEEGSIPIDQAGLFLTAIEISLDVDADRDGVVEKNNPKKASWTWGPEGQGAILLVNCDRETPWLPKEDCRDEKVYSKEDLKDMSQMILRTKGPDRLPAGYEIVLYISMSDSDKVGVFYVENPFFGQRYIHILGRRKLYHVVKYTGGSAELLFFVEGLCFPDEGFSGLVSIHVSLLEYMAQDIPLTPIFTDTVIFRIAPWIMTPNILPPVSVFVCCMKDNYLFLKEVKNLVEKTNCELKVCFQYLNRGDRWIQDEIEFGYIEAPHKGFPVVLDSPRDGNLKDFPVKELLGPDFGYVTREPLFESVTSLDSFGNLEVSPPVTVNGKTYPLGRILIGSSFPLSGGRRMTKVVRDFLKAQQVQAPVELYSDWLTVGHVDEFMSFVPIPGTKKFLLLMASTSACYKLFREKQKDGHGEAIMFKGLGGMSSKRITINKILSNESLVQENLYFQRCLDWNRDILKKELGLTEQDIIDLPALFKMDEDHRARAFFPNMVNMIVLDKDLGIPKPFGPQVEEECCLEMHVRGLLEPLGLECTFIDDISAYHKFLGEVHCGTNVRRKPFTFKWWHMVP

[5] = target: T3, Protein-arginine deiminase type-1 (Homo sapiens, UniProt Q9ULC6); experiment: Inhibition of recombinant wild-type PAD1 (unknown origin) using N-alpha-Benzoyl-L-arginine amide as substrate preincubated for 15 mins followed by substrate addition measured after 15 mins by COLDER assay
T3 sequence (Q9ULC6 whole entry): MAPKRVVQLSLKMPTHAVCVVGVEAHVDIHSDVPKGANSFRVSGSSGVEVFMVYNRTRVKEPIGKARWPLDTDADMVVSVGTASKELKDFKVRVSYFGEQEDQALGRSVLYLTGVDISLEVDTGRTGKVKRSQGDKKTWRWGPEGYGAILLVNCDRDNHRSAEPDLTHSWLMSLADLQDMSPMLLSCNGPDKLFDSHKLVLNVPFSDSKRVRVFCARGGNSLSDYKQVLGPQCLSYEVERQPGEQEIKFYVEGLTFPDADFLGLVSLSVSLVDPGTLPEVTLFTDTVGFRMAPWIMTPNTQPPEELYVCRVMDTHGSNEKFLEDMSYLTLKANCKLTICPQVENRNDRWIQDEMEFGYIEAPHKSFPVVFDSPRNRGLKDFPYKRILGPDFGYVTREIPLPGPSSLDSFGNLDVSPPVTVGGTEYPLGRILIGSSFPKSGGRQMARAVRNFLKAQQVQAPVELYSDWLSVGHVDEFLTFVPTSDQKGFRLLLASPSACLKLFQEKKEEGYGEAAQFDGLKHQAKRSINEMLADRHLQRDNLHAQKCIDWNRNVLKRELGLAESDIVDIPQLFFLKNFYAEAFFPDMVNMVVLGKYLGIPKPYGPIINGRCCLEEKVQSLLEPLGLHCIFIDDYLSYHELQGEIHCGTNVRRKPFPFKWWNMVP

[6] = target: T4, Protein-arginine deiminase type-4 (Homo sapiens, UniProt Q9UM07); experiment: Inhibition of recombinant wild-type PAD4 (unknown origin) using N-alpha-Benzoyl-L-arginine ethyl ester as substrate preincubated for 15 mins followed by substrate addition measured after 15 mins by COLDER assay
T4 sequence (Q9UM07 whole entry): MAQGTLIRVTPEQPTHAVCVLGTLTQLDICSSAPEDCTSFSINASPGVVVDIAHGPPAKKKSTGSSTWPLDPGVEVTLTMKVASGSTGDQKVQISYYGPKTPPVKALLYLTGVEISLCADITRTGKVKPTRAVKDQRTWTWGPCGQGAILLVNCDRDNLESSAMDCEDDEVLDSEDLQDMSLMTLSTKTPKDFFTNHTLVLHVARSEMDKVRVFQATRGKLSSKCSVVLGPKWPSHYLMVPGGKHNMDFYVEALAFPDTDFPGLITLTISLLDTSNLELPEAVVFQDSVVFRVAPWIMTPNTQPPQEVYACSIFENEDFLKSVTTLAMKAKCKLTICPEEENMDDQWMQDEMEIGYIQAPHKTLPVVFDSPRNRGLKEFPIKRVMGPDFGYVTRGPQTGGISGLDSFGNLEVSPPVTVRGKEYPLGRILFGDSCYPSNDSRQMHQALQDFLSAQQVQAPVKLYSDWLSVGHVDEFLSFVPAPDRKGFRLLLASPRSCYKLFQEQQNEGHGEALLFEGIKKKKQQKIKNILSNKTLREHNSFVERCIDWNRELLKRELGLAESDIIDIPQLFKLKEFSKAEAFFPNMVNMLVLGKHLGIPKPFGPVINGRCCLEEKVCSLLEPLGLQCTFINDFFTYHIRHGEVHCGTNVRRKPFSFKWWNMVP

[7] = target: T4, Protein-arginine deiminase type-4; experiment: Binding affinity to recombinant wild-type PAD4 (unknown origin) assessed as mass shift of enzyme at 1:10 enzyme to compound ratio preincubated for 1 hr followed by overnight dialysis in double distilled water by MALDI mass spectrometric analysis in presence of catalase
[8] = system: Protein-arginine deiminase type-2 (Homo sapiens), Q9Y2J8 [C647A]; experiment: Binding affinity to PAD2 C647A mutant (unknown origin) assessed as mass shift of enzyme at 1:10 enzyme to compound ratio preincubated for 1 hr followed by overnight dialysis in double distilled water by MALDI mass spectrometric analysis
Chain of Protein-arginine deiminase type-2 (Homo sapiens), Q9Y2J8 [C647A] (Q9Y2J8 whole entry C647A): as the sequence (Q9Y2J8 whole entry) above, with C647A counted along it

[9] = target: T4, Protein-arginine deiminase type-4; experiment: Binding affinity to recombinant wild-type PAD4 (unknown origin) assessed as mass shift of enzyme at 1:10 enzyme to compound ratio preincubated for 1 hr followed by overnight dialysis in double distilled water by MALDI mass spectrometric analysis in presence of superoxide dismutase
[10] = system: Protein-arginine deiminase type-4 (Homo sapiens), Q9UM07 [C645A]; experiment: Binding affinity to PAD4 C645A mutant (unknown origin) assessed as mass shift of enzyme at 1:10 enzyme to compound ratio preincubated for 1 hr followed by overnight dialysis in double distilled water by MALDI mass spectrometric analysis in presence of catalase
Chain of Protein-arginine deiminase type-4 (Homo sapiens), Q9UM07 [C645A] (Q9UM07 whole entry C645A): as the sequence (Q9UM07 whole entry) above, with C645A counted along it

[11] = target: T2, Protein-arginine deiminase type-2; experiment: Inhibition of recombinant wild-type PAD2 (unknown origin) using N-alpha-Benzoyl-L-arginine ethyl ester as substrate preincubated for 10 mins followed by substrate addition measured after 15 mins by COLDER assay
[12] = system: Protein-arginine deiminase type-4 (Homo sapiens), Q9UM07 [C645A]; experiment: Binding affinity to PAD4 C645A mutant (unknown origin) assessed as mass shift of enzyme at 1:10 enzyme to compound ratio preincubated for 1 hr followed by overnight dialysis in double distilled water by MALDI mass spectrometric analysis in presence of superoxide dismutase
[13] = target: T2, Protein-arginine deiminase type-2; settings: at 0.1 to 2.5 µM
U2OS [14] = experiment: Cytotoxicity against human U2OS cells after 3 days by XTT-PMS assay; settings: 72 h
[15] = target: T4, Protein-arginine deiminase type-4
[16] = target: T4, Protein-arginine deiminase type-4; settings: 0.5 uM
[17] = target: T4, Protein-arginine deiminase type-4; experiment: Inhibition of recombinant wild-type PAD4 (unknown origin) using N-alpha-Benzoyl-L-arginine ethyl ester as substrate preincubated for 10 mins followed by substrate addition measured after 15 mins by COLDER assay
[18] = target: T2, Protein-arginine deiminase type-2; experiment: Binding affinity to recombinant wild-type PAD2 (unknown origin) assessed as mass shift of enzyme at 1:10 enzyme to compound ratio preincubated for 1 hr followed by overnight dialysis in double distilled water by MALDI mass spectrometric analysis
[19] = target: T2, Protein-arginine deiminase type-2
[20] = system: Protein-arginine deiminase type-4 (Homo sapiens), Q9UM07 [C645A]; experiment: Binding affinity to PAD4 C645A mutant (unknown origin) assessed as mass shift of enzyme at 1:10 enzyme to compound ratio preincubated for 1 hr followed by overnight dialysis in double distilled water by MALDI mass spectrometric analysis
[21] = target: T4, Protein-arginine deiminase type-4; experiment: Competitive inhibition of recombinant wild-type PAD4 (unknown origin) at 1 to 50 uM by fluorescence polarization-ABPP assay in presence of RFA; settings: in the assay text read “gel-based competitive ABPP assay” for “fluorescence polarization-ABPP assay”
In short: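 Wild-type PAD4 (2 µM final) labelled with RFA (10 µM final) plus 10 mM calcium in the presence of competitor (0–50 µM final). Quenched with SDS loading buffer, boiled 20 min, run on 12% SDS-PAGE; in-gel fluorescence imaged and quantified.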

NIH3T3 [22] = experiment: Cytotoxicity against mouse NIH/3T3 cells after 3 days by XTT-PMS assay; settings: NIH3T3, 72 h
[23] = target: T4, Protein-arginine deiminase type-4; experiment: Binding affinity to recombinant wild-type PAD4 (unknown origin) assessed as mass shift of enzyme at 1:10 enzyme to compound ratio preincubated for 1 hr followed by overnight dialysis in double distilled water by MALDI mass spectrometric analysis
[24] = target: T5, Protein-arginine deiminase type-1 (Homo sapiens) (UniProt Q9ULC6); experiment: Irreversible inhibition of recombinant wild-type PAD1 (unknown origin) using N-alpha-Benzoyl-L-arginine amide as substrate assessed as residual activity at 170-fold excess of compound after 1 hr by dialysis method
T5 sequence (whole entry): T3 sequence (Q9ULC6 whole entry)

[25] = target: T6, Protein-arginine deiminase type-3 (Homo sapiens) (UniProt Q9ULW8); experiment: Irreversible inhibition of recombinant wild-type PAD3 (unknown origin) using N-alpha-Benzoyl-L-arginine amide as substrate assessed as residual activity at 170-fold excess of compound after 1 hr by dialysis method
T6 sequence (whole entry): T1 sequence (Q9ULW8 whole entry)

[26] = target: T4, Protein-arginine deiminase type-4; experiment: Irreversible inhibition of recombinant wild-type PAD4 (unknown origin) using N-alpha-Benzoyl-L-arginine ethyl ester as substrate assessed as residual activity at 170-fold excess of compound after 1 hr by dialysis method
In short: (§2)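 Wild-type PAD2 or PAD4 (0.6 µM final) incubated 1 h with compound (170-fold excess) or no compound in Reaction Buffer, then dialysed 20 h against Long-Term Storage Buffer (Tris-HCl pH 7.6, 1 mM EDTA, 500 mM NaCl, 2 mM DTT, 10% glycerol). Residual activity measured with 10 mM BAEE, quenched in liquid N2, and expressed relative to separately dialysed untreated enzyme (100%).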

[27] = target: T2, Protein-arginine deiminase type-2; experiment: Irreversible inhibition of recombinant wild-type PAD2 (unknown origin) using N-alpha-Benzoyl-L-arginine ethyl ester as substrate assessed as residual activity at 170-fold excess of compound after 1 hr by dialysis method; in short: as §2

IC50 [3]	IC50 [4]	IC50 [5]	IC50 [6]	Activity [7]	Activity [8]	Activity [9]	Activity [10]	Activity [12]	inhibition [13]	Activity [18]	Activity [20]	inhibition [21]	Activity [23]	SMILES	viability at 10 µM (U2OS [1])	Activity (NIH3T3 [2])	Activity (U2OS [1])	EC50 (U2OS [14])	EC50 (NIH3T3 [22])	also measured
														NC1=C(Br)C(=O)c2cccnc2C1=O	≤ 30%	<= 30%				
4.4 µM	6.32 µM	4.55 µM	3.3 µM											COC1=C(Br)C(=O)c2ncccc2C1=O		Active	Active			
0.13 µM	0.32 µM	0.95 µM	0.64 µM	Active	Active	Active	Active	Active	Active	Active	Active	Active	Active	NC1=CC(=O)c2ccc(-c3ccccn3)nc2C1=O	≤ 30%	<= 30%		0.4 µM	0.6 µM	Ki [11]: 8.08 µM; Kinact [15]: 0.12 min⁻¹; inhibition [16]: Active; Ki [17]: 20.1 µM; Kinact [19]: 0.07 min⁻¹
0.17 µM	0.74 µM	0.96 µM	1 µM											NC1=CC(=O)c2cccnc2C1=O	≤ 30%	<= 30%		0.8 µM	1.1 µM	
0.71 µM	0.2 µM	0.07 µM		Active	Active	Active	Active	Active	Active	Active	Active	Active	Active	NC1=CC(=O)c2ccc(-c3cccc(C(=O)O)n3)nc2C1=O		Active	Active	58.3 µM	61.7 µM	Activity [24]: inactive; Activity [25]: inactive; Activity [26]: inactive; Activity [27]: inactive

SMILES	IC50 [3]	IC50 [4]	IC50 [5]	IC50 [6]	Activity [7]	Activity [8]	Activity [9]	Activity [10]	Activity [12]	inhibition [13]	Activity [18]	Activity [20]	inhibition [21]	Activity [23]	viability at 10 µM (U2OS [1])	Activity (NIH3T3 [2])	Activity (U2OS [1])	EC50 (U2OS [14])	EC50 (NIH3T3 [22])	also measured
COC1=C(N)C(=O)c2nc(-c3nc(C(=O)O)c(C)c(-c4ccc(OC)c(OC)c4O)c3N)ccc2C1=O [STREPTONIGRIN]	0.43 µM	26.1 µM	48.3 µM		Active	Active	Active	Active	Active	Active	Active	Active	Active	Active						
